An excerpt weighted towards active compounds, which were near 2.6% of everything screened.
VIM-2 inh: blocks Pseudomonas aeruginosa VIM-2 metallo-beta-lactamase; inhibition, % at 5.6 µM; purified VIM-2, nitrocefin hydrolysis, epi-absorbance fluorescence; 0.89% of 290,000 active;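 active = inhibition above the mean of all tested compounds plus 3 SD, cutoff set per screening run, cut at about 7.5% in these data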;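 note: red hydrolysis product quenches plate fluorescence so inhibitors raise well fluorescence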
Calb FLC: affects C. albicans growth with fluconazole; C. albicans CaCi-2 + fluconazole, Alamar Blue growth, 48 h; growth inhibition, % (test concentration not listed); 0.57% of 300,000 active;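 active = growth inhibition above about 58% in most replicates, limit read from the data, passing the limit was not always enough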;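 note: all wells also contain fluconazole at 8 µg/ml as a sub-toxic cotreatment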
ARFGAP1 inh: inhibitors of rat ARFGAP1 | inhibition, % at 16.5 µM | Arfgap1-stimulated ARF1 GTP hydrolysis, GDP FP detection | AID 651572 | Q62848 | 0.26% of 360,000 active;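 active = inhibition above a per-plate limit, mean inhibition of low control wells plus 3 SD, cut at about 25% in these data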
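Replicates: Single well per compound | Assay system: Truncated rat Arfgap1 GAP domain | Control set: No-Arfgap1 wells (100%) versus DMSO full-reaction wells (0%) | Times: Enzyme reaction 120 min at 25 °C after 20 min preincubation | Reagent: Human ARF1(Δ1-17)-GTP substrate | Measured by: Tracer-displacement fluorescence polarization with EDTA stop, 620/688 nm | Measure: Percent inhibition of Arfgap1-stimulated GTP hydrolysis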
ASAP1 inh: ASAP1 ArfGAP inhibition; Q9ULH1; ASAP1-stimulated ARF1 GTP hydrolysis, GDP FP detection; 0.19% of 360,000 active; inhibition, % at 16.5 µM; in the data active = inhibition above about 25%
Target sequence (Q9ULH1 325-724 limits assumed): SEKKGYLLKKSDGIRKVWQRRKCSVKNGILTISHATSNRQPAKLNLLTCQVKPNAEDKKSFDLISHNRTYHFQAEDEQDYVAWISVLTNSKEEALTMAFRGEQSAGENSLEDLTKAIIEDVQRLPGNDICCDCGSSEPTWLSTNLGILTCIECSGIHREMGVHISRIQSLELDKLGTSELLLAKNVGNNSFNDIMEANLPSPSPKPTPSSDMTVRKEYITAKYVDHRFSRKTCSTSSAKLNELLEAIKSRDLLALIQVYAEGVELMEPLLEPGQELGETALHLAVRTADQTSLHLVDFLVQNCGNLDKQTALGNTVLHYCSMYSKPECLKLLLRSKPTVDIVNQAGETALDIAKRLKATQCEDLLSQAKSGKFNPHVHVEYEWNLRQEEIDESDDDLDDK
PHOSPHO1 inh: blocks human PHOSPHO1 phosphatase activity; Q8TCT1; recombinant PHOSPHO1, absorbance phosphatase assay; inhibition, % at 13.3 µM; 1.1% of 290,000 active; AID 1565; in the data active = inhibition above about 60%
IMP-1 inh-1: blocks Pseudomonas aeruginosa IMP-1 metallo-beta-lactamase | purified IMP-1, nitrocefin hydrolysis, epi-absorbance fluorescence | inhibition, % at 5.6 µM | 0.45% of 290,000 active;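 active = inhibition above the mean plus 3 SD of all compounds in the same screening run, cut at about 4.5% in these data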
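Test system: recombinant IMP-1 enzyme, purified / Medium: HEPES buffer pH 7.1 with ZnSO4 and Brij 35 / Doses: single dose, 5.6 µM / Times: 25 °C, 15 min preincubation, 25 min reaction / Detection: Epi-absorbance via hydrolysed-nitrocefin quenching of white-plate fluorescence, 480/530 nm, EDTA stop / Evaluation: percent inhibition from optical density relative to buffer-blank wells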
IMP-1 inh-2: IMP-1 inhibition, counter-screen for VIM-2 inhibitors. shares compounds with VIM-2 inh. purified IMP-1, nitrocefin hydrolysis, epi-absorbance fluorescence. inhibition, % at 5.6 µM. 1,300 tested, under 10 active; call rule not given here
VIM-2 FRET ctr: counter-screen for VIM-2 inhibitors: epi-absorbance artifacts via FRET; shares compounds with VIM-2 inh; purified VIM-2, CCF2 FRET substrate hydrolysis; inhibition, % at 5.6 µM; 23% of 1,300 active; AID 1857;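 active = inhibition above the mean of all tested compounds plus 3 SD, cut at about 19% in these data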
TEM-1 inh: selectivity counter-screen for VIM-2 inhibitors: E. coli TEM-1 inhibitors | AID 1866 | Purified TEM-1, nitrocefin hydrolysis, epi-absorbance fluorescence | shares compounds with VIM-2 inh | inhibition, % at 5.6 µM | 3% of 1,300 active;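 active = inhibition above that campaign's mean inhibition plus 3 SD, cut at about 0.46% in these data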
Target sequence (P62593 whole entry, looked up): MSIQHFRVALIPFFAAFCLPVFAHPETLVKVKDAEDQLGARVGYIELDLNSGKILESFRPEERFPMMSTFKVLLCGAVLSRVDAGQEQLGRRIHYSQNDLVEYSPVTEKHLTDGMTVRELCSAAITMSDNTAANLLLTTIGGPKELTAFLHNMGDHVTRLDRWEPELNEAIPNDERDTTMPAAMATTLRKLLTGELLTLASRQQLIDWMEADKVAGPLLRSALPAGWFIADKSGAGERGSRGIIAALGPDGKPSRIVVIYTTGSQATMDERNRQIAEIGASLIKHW
VIM-2 inh conf: confirmation of P. aeruginosa VIM-2 metallo-beta-lactamase inhibitors; purified VIM-2, nitrocefin hydrolysis, epi-absorbance; 96% of 1,300 active; inhibition, % at 5.6 µM; shares compounds with VIM-2 inh;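 active = inhibition of the VIM-2 beta-lactamase enzyme above about 11% from the earlier first-round screen, limit read from the data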
Numbers stand for hits; n = inactive; x = not tested or not shown.

SMILES	VIM-2 inh	Calb FLC	ARFGAP1 inh	ASAP1 inh	PHOSPHO1 inh	IMP-1 inh-1	IMP-1 inh-2	VIM-2 FRET ctr	TEM-1 inh	VIM-2 inh conf
COc1ccc(/C=C(/NC(=O)c2ccccc2)c2nc3ccccc3[nH]2)cc1OC	n	n	n	n	n	n	x	x	x	x
Cc1n[nH]c(C)c1N1C(=O)c2cccc3cc(Br)cc(c23)C1=O	14.9	n	n	n	n	n	n	n	n	25.8
Cc1ccc(CNc2c(C=O)c(=O)[nH]c3ccccc23)cc1	14.0	n	n	n	n	n	n	31.4	n	21.4
CCN(CC)CCNC(=O)c1cc2c(=O)n(C)c3ccccc3c2n1C	20	n	n	n	n	n	n	n	n	31
CCOC(=O)c1cc(-c2cccc(O)c2)oc1C	x	x	n	n	x	x	x	x	x	x
CC(C)NC(=O)OCc1c(COC(=O)NC(C)C)c([N+](=O)[O-])n2c1CCC2	x	x	n	n	x	x	x	x	x	x
Cc1nn2c(NCCCN(C)C)c3c(nc2c1-c1ccccc1)CCCC3	45	n	n	n	n	n	n	n	n	53
COc1cccc(S(=O)(=O)N2C[C@H](O)COC[C@H]3O[C@@H](CC(=O)N4CCN(C)CC4)CC[C@@H]32)c1	x	x	n	n	x	x	x	x	x	x
Cc1cc(C)c(OCC(=O)OCCNC(=O)c2cccnc2)c(C)c1	n	n	n	n	n	n	x	x	x	x
COc1cccc(/C=C(\CC(=O)O)c2nc3ccccc3s2)c1	n	n	n	n	n	n	x	x	x	x
CCc1nc(SCc2cccnc2)c2c(=O)n(C)c(=O)n(C)c2n1	n	n	n	n	n	n	x	x	x	x
Cc1cc(OCC(=O)Nc2ccccn2)c2c(C)c(C)c(=O)oc2c1	n	n	n	n	n	n	x	x	x	x
c1ccc(CNc2ncnc3ccccc23)cc1	n	n	n	n	n	n	x	x	x	x
Cc1nnc2c(N3CCN(CCO)CC3)nc3ccccc3n12	13	n	n	n	n	n	n	n	n	14
CC(=O)Nc1ccc(C(=O)NNC(=O)Cc2ccccc2)cc1	n	n	n	n	n	n	x	x	x	x
S=c1[nH]nc(-c2ccco2)n1-c1cccc2ccccc12	19.4	n	n	n	n	n	n	49.2	n	32.0
C#CCC1c2ccccc2CCN1CC=C (configuration not stated)	x	x	n	n	x	x	x	x	x	x
Cc1ccc(C)c(CSc2ccc3nnc(-c4ccccn4)n3n2)c1	14	n	n	n	n	n	n	n	n	25
COC(=O)[C@]12C[C@H](CC(=O)N3CCSCC3)C(=O)N(Cc3ccccc3)C1=C[C@H](C1CCCC1)O[C@@H]2C	x	x	n	n	x	x	x	x	x	x
CC(C)C(=O)NC(c1ccc(Cl)cc1Cl)c1ccc2cccnc2c1O (configuration not stated)	n	n	n	n	n	n	x	x	x	x
NNC(=O)CSc1cccc2cccnc12	n	n	n	n	n	n	x	x	x	x
COc1cccc2oc3ccc(C#CC4(N)CCCCC4)cc3c(=O)c12	15	n	n	n	n	n	n	n	n	20
Cc1c(OCC(=O)NCc2cccnc2)ccc2c3c(c(=O)oc12)CCCC3	17	n	n	n	n	n	n	n	n	26
Cc1sc2nc(SCC(=O)NCCOCCO)nc(N)c2c1C	n	n	n	n	n	n	x	x	x	x
O=C(NCc1ccccc1)[C@@H]1CCCN1C(=O)[C@H]1CCCN1C(=O)c1cccc2ccccc12	x	x	n	n	x	x	x	x	x	x
SMILES	VIM-2 inh	Calb FLC	ARFGAP1 inh	ASAP1 inh	PHOSPHO1 inh	IMP-1 inh-1	IMP-1 inh-2	VIM-2 FRET ctr	TEM-1 inh	VIM-2 inh conf
COc1ccc(/C=C2\SC(=S)N(CCCC(=O)N3CCN(C)CC3)C2=O)cc1	15	n	n	n	n	n	n	n	n	27
Cc1c(OCC(=O)N(C)c2ccccc2)ccc2c3c(c(=O)oc12)CCC3	20	n	n	n	n	n	n	n	n	29
CCCc1cc(=O)oc2cc(C)cc(OCC(=O)Nc3ccc(CN4CCOCC4)cc3)c12	14	n	n	n	n	n	n	n	n	20
NC1(N2SC(S)=C3CCCC=C32)CCCCC1	x	x	n	n	x	x	x	x	x	x
Cn1c2ccccc2c(=O)c2cc(C#Cc3ccccn3)ccc21	14	n	n	n	n	n	n	n	n	17
Cc1n[nH]c(C)c1N1C(=O)c2cccc3c(Br)ccc(c23)C1=O	29.0	n	n	n	n	n	n	n	n	33.4
Oc1ccc(CCNc2c3ccccc3nc3ccccc23)cc1O	17	n	n	n	n	n	n	n	n	21
Cc1ccc(C)c(-n2c(-c3ccco3)n[nH]c2=S)c1	x	n	n	n	x	x	x	x	x	x
S=c1[nH]nc(-c2ccco2)n1C1CCCCC1	24.6	n	n	n	n	n	n	52.4	n	34.1
CC(C)(C)c1ccccc1NC(=O)Nc1nc(C(N)Cc2ccc(F)cc2)cs1 (configuration not stated)	x	x	n	n	x	x	x	x	x	x
CC(=O)Nc1cc(-c2cccc(C(=O)N(C)C)c2)cn2c(-c3ccc(C(C)=O)cc3)cnc12	x	x	n	n	x	x	x	x	x	x
N#CC1=C(N)Oc2n[nH]c(-c3cccs3)c2C1c1ccccc1C(=O)O (configuration not stated)	n	n	n	n	n	n	x	x	x	x
CNC(=S)Nc1cccc(-c2cnc3ccccc3n2)c1	14	n	n	n	n	n	n	n	n	9.1
C[C@H]1CN([C@@H](C)CO)C(=O)c2cc(Br)cnc2O[C@@H]1CN(C)S(=O)(=O)c1cn(C)cn1	x	x	n	n	x	x	x	x	x	x
COC(=O)Cc1nnn2c1[C@H](C)[C@H](c1ccccc1Br)OC[C@@H]2c1ccccc1	x	x	n	n	x	x	x	x	x	x
Brc1ccc(CSc2ccc3nnc(-c4ccccn4)n3n2)cc1	25	n	n	n	n	n	n	n	n	52
Cc1c(CC(=O)O)c(=O)oc2c(C)c3occ(-c4ccccc4)c3cc12	15	n	n	n	x	n	n	n	n	21
Cn1c2ccccc2c(=O)c2ccc(F)cc21	13	n	n	n	n	n	n	n	n	24
Cn1c2ccccc2c(=O)c2ccc(C#CC3(N)CCCCC3)cc21	28	n	n	n	n	n	n	n	n	39
COc1cc(F)ccc1-c1csc(C(O)(c2ccccc2)C(F)(F)F)n1 (configuration not stated)	x	x	n	n	x	x	x	x	x	x
CC(=O)C1=CCC(c2ccco2)N(S(=O)(=O)c2ccc(C)cc2)C1 (configuration not stated)	x	x	n	n	x	x	x	x	x	x
